What was measured:
[1] = biological target: 11-beta-hydroxysteroid dehydrogenase 1 (Mus musculus, UniProt P50172); assay: Inhibition of mouse recombinant 11beta-HSD1 by scintillation proximity assay
Mus musculus [2] = assay: Inhibition of 11beta-HSD1 in mouse adipose tissue at 3 mg/kg, po after 7 hrs; assay type: functional
Method in brief: (§1)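 Pharmacodynamic study in mice: single oral 3 mg/kg dose, with liver and fat 11β-HSD1 activity followed over 24 h post-dosing.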

[3] = Solubility of the compound in aqueous buffer up to pH 4.5; assay type: physicochemical
in vivo = details: rat, liver, po, 10 mg/kg
Mus musculus [4] = assay: Ex vivo inhibition of 11beta-HSD1 in C57Bl/6J mouse liver at 30 mg/kg, po after 16 hrs; assay type: functional
Method in brief: (§2)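 Mice given a single oral dose as a suspension in Tween 80/0.6% methylcellulose (0.5/99.5, v/v) at 10 mL/kg. At 2 h or 16 h post-dose, animals were killed by cervical dislocation and 50 mg liver and 200 mg subcutaneous fat were taken for 11β-HSD1 activity. Reactions were stopped with HCl 1 N/methanol (1/1). 3H-cortisone and 3H-cortisol were quantified by HPLC with flow scintillation detection.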

Liver microsomes = assay: Metabolic stability in human liver microsomes; assay type: ADME, Microsome
[5] = Plasma clearance in rat at 3 mg/kg, iv and 10 mg/kg, po; assay type: ADME, organism-based
[6] = Oral bioavailability in rat at 10 mg/kg; assay type: ADME, organism-based; details: in vivo
Mus musculus [7] = assay: Antidiabetic activity in diet induced obese C57Bl/6J mouse assessed as plasma glucose level at 10 mg/kg, po qd administered for 4 weeks (reference value: 297 +/- 15 mg/dL); assay type: functional
Hepatocyte = assay: Intrinsic clearance in human hepatocytes assessed per 10^-6 cells; assay type: ADME, cell-based
Mus musculus [8] = assay: Antidiabetic activity in po dosed C57Bl/6J mouse assessed as reduction in plasma insulin level administered for 4 weeks; assay type: functional, organism-based
Liver = assay: Metabolic stability in mouse liver microsomes; assay type: ADME, Microsome
Mus musculus [9] = assay: Antidiabetic activity in diet induced obese C57Bl/6J mouse assessed as plasma insulin level at 10 mg/kg, po qd administered for 4 weeks (reference value: 3.6 +/- 0.2 ng/mL); assay type: functional
Mus musculus [10] = assay: Antidiabetic activity in diet induced obese C57Bl/6J mouse assessed as liver triglyceride level at 3 mg/kg, po qd administered for 4 weeks (reference value: 210.5 +/- 15.4 mg/g); assay type: functional
Cytochrome P450 3A4 = Cytochrome P450 3A4 (Homo sapiens, UniProt P08684); assay: Inhibition of CYP3A4 (unknown origin); assay type: ADME
Sequence of Cytochrome P450 3A4 (P08684 whole entry): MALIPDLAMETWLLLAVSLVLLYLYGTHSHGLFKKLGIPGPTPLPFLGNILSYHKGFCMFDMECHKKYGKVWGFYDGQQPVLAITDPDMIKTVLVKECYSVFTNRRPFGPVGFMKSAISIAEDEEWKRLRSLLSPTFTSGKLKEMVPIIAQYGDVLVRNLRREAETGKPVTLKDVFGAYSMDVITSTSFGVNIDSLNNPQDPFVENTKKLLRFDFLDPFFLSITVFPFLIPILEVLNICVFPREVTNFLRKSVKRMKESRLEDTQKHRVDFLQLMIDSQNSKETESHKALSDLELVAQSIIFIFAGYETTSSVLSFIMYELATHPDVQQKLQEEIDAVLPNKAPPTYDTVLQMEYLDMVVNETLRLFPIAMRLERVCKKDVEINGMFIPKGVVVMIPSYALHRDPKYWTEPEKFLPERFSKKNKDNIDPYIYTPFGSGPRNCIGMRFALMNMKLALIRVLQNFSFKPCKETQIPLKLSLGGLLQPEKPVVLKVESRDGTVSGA

Mus musculus [11] = assay: Toxicity in C57Bl/6J mouse assessed as change in body weight at 1 to 10 mg/kg, po; assay type: organism-based; parameters: dose 1-10 mg/kg, route oral; details: in vivo
Method in brief: (§3)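 C57Bl/6J mice, 20 weeks old, kept on a high-fat/high-fructose diet (diet-induced obese), were dosed orally once daily for 4 weeks at 1, 3 or 10 mg/kg/day in methylcellulose-Tween 80 vehicle. Lean and obese vehicle-treated controls were included, with n = 9–10 per group. Food intake and body weight were followed. Plasma drug levels were taken at study end, about 22 h after the last dose.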

Mus musculus [12] = assay: Antidiabetic activity in diet induced obese C57Bl/6J mouse assessed as plasma leptin level at 10 mg/kg, po qd administered for 4 weeks (reference value: 22.5 +/- 2.4 ng/mL); assay type: functional
Mus musculus [13] = assay: Antidiabetic activity in diet induced obese C57Bl/6J mouse assessed as plasma insulin level at 1 mg/kg, po qd administered for 4 weeks (reference value: 3.6 +/- 0.2 ng/mL); assay type: functional
Mus musculus [14] = assay: Toxicity in C57Bl/6J mouse assessed as effect on food intake at 1 to 10 mg/kg, po; assay type: organism-based; parameters: dose 1-10 mg/kg, route oral; details: in vivo; method in brief: as §3
Mus musculus [15] = assay: Antidiabetic activity in diet induced obese C57Bl/6J mouse assessed as plasma triglyceride level at 3 mg/kg, po qd administered for 4 weeks (reference value: 36.2 +/- 2.1 […]); assay type: functional
Mus musculus [16] = assay: Antidiabetic activity in diet induced obese C57Bl/6J mouse assessed as plasma leptin level at 3 mg/kg, po qd administered for 4 weeks (reference value: 22.5 +/- 2.4 ng/mL); assay type: functional
Mus musculus [17] = assay: Inhibition of 11beta-HSD1 in mouse liver at 3 mg/kg, po after 7 hrs; assay type: functional; method in brief: as §1
Mus musculus [18] = assay: Ex vivo inhibition of 11beta-HSD1 in C57Bl/6J mouse subcutaneous fat at 30 mg/kg, po after 16 hrs; assay type: functional; method in brief: as §2
[19] = biological target: 11-beta-hydroxysteroid dehydrogenase 1 (Rattus norvegicus, UniProt P16232); assay: Inhibition of rat 11beta-HSD1
Sequence of 11-beta-hydroxysteroid dehydrogenase 1 (Rattus norvegicus, UniProt P16232) (P16232 whole entry): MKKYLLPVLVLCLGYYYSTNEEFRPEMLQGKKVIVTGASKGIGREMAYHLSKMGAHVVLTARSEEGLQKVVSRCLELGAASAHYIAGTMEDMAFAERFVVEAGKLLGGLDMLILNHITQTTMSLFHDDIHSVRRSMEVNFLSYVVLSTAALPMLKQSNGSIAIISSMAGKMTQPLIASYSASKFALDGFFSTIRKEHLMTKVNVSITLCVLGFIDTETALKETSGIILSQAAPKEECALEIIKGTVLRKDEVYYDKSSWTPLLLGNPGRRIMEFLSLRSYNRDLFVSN

Sequence of 11-beta-hydroxysteroid dehydrogenase 1 (Mus musculus, UniProt P50172) (P50172 whole entry): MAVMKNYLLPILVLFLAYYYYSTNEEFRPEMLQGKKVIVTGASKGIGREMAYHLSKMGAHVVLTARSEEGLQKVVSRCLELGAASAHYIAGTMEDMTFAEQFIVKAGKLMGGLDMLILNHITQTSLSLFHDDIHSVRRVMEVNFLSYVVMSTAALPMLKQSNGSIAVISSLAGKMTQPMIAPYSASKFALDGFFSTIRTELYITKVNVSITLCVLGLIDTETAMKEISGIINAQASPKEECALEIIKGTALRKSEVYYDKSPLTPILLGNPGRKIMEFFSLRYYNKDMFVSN

With `CC(C)(C)N1CCN(c2ccc(N3CCN(C(=O)N[C@H]4C5CC6CC4C[C@](C(N)=O)(C6)C5)c4ccccc43)nc2)CC1` the IC50 [1] was 6 nM, the inhibition in vivo at 3 mg/kg (Mus musculus [2]) was > 90% and the solubility [3] was > 2000 µg/mL. For the same compound, the Kp (in vivo) was 224, the inhibition in vivo at 30 mg/kg (Mus musculus [4]) was 72% and the Stability (Liver microsomes) was 2%. It also gave a clearance [5] of 86.7 mL/min/kg, a bioavailability [6] of 25% and an Activity (Mus musculus [7]) of 224.6 mg/dL. The CLH (Hepatocyte) was 0.035 mL/h, the Activity (Mus musculus [8]) was “Dose-dependent effect” and the Stability (Liver) was 13%. For the same compound, the Activity (Mus musculus [9]) was 1.9 ng/mL, the Activity (Mus musculus [10]) was 142.8 mg/g and the IC50 (Cytochrome P450 3A4) was > 50 µM. For the same compound, the Activity (Mus musculus [11]) was “Non-toxic”, the Activity (Mus musculus [12]) was 12.5 ng/mL and the Activity (Mus musculus [13]) was 2.8 ng/mL. The Activity (Mus musculus [14]) was “Non-toxic”, the Activity (Mus musculus [15]) was 38.4 mg/mL and the Activity (Mus musculus [16]) was 12.5 ng/mL. The inhibition in vivo at 3 mg/kg (Mus musculus [17]) was > 90%, the inhibition in vivo at 30 mg/kg (Mus musculus [18]) was 60% and the IC50 [19] was 7 nM.

Source: ChEMBL document CHEMBL2380292, “Discovery of SAR184841, a potent and long-lasting inhibitor of 11β-hydroxysteroid dehydrogenase type 1, active in a physiopathological animal model of T2D” (Bioorg Med Chem Lett, 2013)
